# Assay outcomes as filed in PubChem BioAssay.
# Rows were chosen to be rich in hits. Some 3.7% of all compounds tested hit in one or more screens of this group.
# KCNK9 block: KCNK9 potassium channel inhibitors, primary screen, HEK293 cells, thallium flux; B-score at 10 µM; 1.2% of 310,000 active; FluxOR thallium flux fluorescence; active compounds read low; Potassium channel subfamily K member 9 (Homo sapiens), Q9NPC2;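 active means ratio B-score over 3 SD below the library mean, with starting fluorescence within 5 SD of its mean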;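 further: negative B-score means less thallium flux so channel inhibition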
# Target sequence (Q9NPC2 whole entry, looked up): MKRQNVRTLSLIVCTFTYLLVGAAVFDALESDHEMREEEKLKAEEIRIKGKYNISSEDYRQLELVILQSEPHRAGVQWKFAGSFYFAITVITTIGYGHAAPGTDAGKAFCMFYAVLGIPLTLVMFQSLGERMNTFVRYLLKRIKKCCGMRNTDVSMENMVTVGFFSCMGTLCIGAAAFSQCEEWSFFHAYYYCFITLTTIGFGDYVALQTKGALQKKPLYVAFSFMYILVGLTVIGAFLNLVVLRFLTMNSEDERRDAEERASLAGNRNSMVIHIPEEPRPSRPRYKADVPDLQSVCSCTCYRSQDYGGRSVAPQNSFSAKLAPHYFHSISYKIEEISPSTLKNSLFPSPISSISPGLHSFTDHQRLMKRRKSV
# KCNQ1 block: inhibitors of human KCNQ1 channel, primary screen, cell-based, thallium flux, high-throughput; AID 2642, 2010; Potassium voltage-gated channel subfamily KQT member 1 (Homo sapiens), P51787; CHO-K1 KCNQ1, FluxOR thallium flux fluorescence; active compounds read high; B-score at 10 µM; 1.3% of 310,000 active;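 active means compounds whose thallium flux B-score, printed positive for inhibition, exceeds three library SD while starting fluorescence stays within three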;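 further: channel opened by potassium depolarization with thallium stimulus after 20 min compound exposure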
# hERG protect: hERG rescue from dofetilide block, primary screen, cell-based, CHO-hERG, FluxOR thallium flux, dofetilide IC70; dofetilide IC70 present; 0.51% of 310,000 active; AID 1511, 2009; Voltage-gated inwardly rectifying potassium channel KCNH2 (Homo sapiens), Q12809; activation (rescue from dofetilide block), less the hit threshold, % at 10 µM;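 active means activation above the mean of controls blocked by dofetilide plus 5 SD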;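 further: thallium influx through hERG after potassium depolarization seen as dye fluorescence rise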
# KCNQ1 act: potentiators or activators of KCNQ1 channel, primary screen, cell-based, thallium flux, high-throughput; Potassium voltage-gated channel subfamily KQT member 1 (Homo sapiens), P51787; CHO-K1 KCNQ1, thallium flux FluxOR fluorescence; active compounds read high; B-score at 10 µM; 0.35% of 310,000 active; AID 2648, 2010;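 active means fluorescence ratio B-score, a plate-corrected score, at least three library SD, with initial intensity B-score within 5 SD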
#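 Schedule – 37 °C overnight plating, 90-min dark dye load, 20-min compound pretreatment · System – stable KCNQ1 CHO-K1 line · Probe or stimulus – thallium- and potassium-containing depolarizing buffer · Measured by – kinetic FluxOR fluorescence, 10 s baseline plus 110 s post-stimulus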
# Kir21 inh: inhibitors of mouse Kir2.1 inward-rectifier potassium channel; Inward rectifier potassium channel 2 (Mus musculus), P35561; HEK293-Kir2.1, FluxOR thallium flux fluorescence; active compounds read low; B-score at 10 µM; 0.85% of 310,000 active;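 active means fluorescence ratio B-score at or below minus 3 SD of library scores, with starting-brightness B-score within 2 SD, cut at about -4.2 in these data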;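 further: channel flux triggered by added potassium and thallium sulfate stimulus; B-score of peak minus minimum fluorescence over baseline after thallium stimulus; more negative B-score means stronger Kir2.1 block with less thallium influx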
# KCNK3 inh: human KCNK3 channel inhibitors, primary screen, CHO cells, FluxOR thallium flux, B-score; B-score at 10 µM; Potassium channel subfamily K member 3 (Homo sapiens), O14649; FluxOR fluorescence; active compounds read low; 0.84% of 340,000 active;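 active means B-score under library mean minus 4 SD, starting fluorescence ratio at most library mean plus 5 SD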;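 further: more negative B-score means stronger inhibition of thallium flux through KCNK3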
# KCNK9 inh conf: KCNK9 potassium channel inhibitors, confirmation, HEK293 cells, thallium flux, duplicate; shares compounds with KCNK9 block; FluxOR thallium flux fluorescence; inhibition, % at 10 µM; 43% of 4,900 active;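 active means thallium signal inhibited by more than 5 SD of the compound-free buffer control wells, on both duplicate plates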;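 further: 0% = assay buffer control wells without compound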
# Kir21 sel: mouse Kir2.1 channel inhibition, confirmation, selectivity assay for KCNK9 modulator project, cell-based, HEK293, thallium flux; shares compounds with KCNK9 block; Kir2.1 cells, FluxOR thallium flux fluorescence; inhibition, % at 10 µM; 4% of 4,900 active;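 active means thallium signal drop more than 5 SD beyond the mean of the no-compound control wells, seen in both duplicate plates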;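 further: signal is fluorescence rise after thallium addition divided by baseline fluorescence; plate controls were assay buffer only for no effect and full block by chlorpromazine control for full effect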
# KCNK9 uninduced: thallium flux in non-induced HEK293 cells, confirmation, counter-screen for KCNK9 inhibitor project, cell-based, second counter screen, non-induced KCNK9-HEK293; shares compounds with KCNK9 block; FluxOR thallium flux; inhibition, % at 10 µM; 40% of 4,900 active;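 active means thallium signal drop beyond 5 SD of the untreated control mean, on both duplicate plates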;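 further: plate controls were buffer only IC0 wells for no effect and SID17386958 at its maximal inhibitory level for full effect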
# Active calls of the source: *; i = inactive; x = not tested or not shown.
SMILES,KCNK9 block,KCNQ1 block,hERG protect,KCNQ1 act,Kir21 inh,KCNK3 inh,KCNK9 inh conf,Kir21 sel,KCNK9 uninduced
O=C(O)C(c1ccccc1)N1C(=O)/C(=C\c2ccc(-c3ccccc3Cl)o2)SC1=S (centres undefined),i,i,-12.4,i,3.8,i,i,i,i
COc1ccc(C2CC(c3ccccc3)=NN2c2ccc(S(N)(=O)=O)cc2)cc1 (centres undefined),i,i,-9.6,i,0.18,i,x,x,x
CCCCCCCCC[n+]1cccc2c3ccccc3ccc21,-17.4*,i,-31.8,i,-10.4*,i,70.5%*,89.5%*,30.0%*
CCCCc1ccc(-n2nnnc2SCC(=O)Nc2cc(OC)c([N+](=O)[O-])cc2C)cc1,i,i,-9.4,i,-0.76,i,i,i,i
COc1cc(S(=O)(=O)N2CCN(Cc3ccc4c(c3)OCO4)CC2)c(C)cc1C,i,i,-6.7,i,1.06,i,i,i,i
COc1ccccc1/C=C(/C(=O)OCC(=O)Nc1ccc(N(C)C)cc1)c1ccccc1,i,i,-10.5,i,0,i,x,x,x
COc1cc(OC)c(OC)cc1CN1CCN(c2ccc(F)cc2)CC1,i,i,-9.1,i,-0.42,i,i,i,i
c1ccc(Cc2noc(CN3CCN(C4CCc5ccccc5C4)CC3)n2)cc1 (centres undefined),i,i,-13.1,i,-0.05,i,i,i,i
COc1cc(C)nc(N(Cc2ccccc2)S(=O)(=O)c2ccccc2)n1,-16.3*,i,-12.1,i,0.15,i,56.5%*,i,44.0%*
Cc1ccc(C)c(N2CCN(CCN3CCCCC3)CC2)c1,i,i,-11.9,i,0.26,i,x,x,x
CN(C)NC(=S)NC(=O)C12CC3CC(CC(C3)C1)C2,i,i,-8.1,i,1.92,i,x,x,x
CCN(CC)S(=O)(=O)c1cc(NC(=O)C(C)N(C)CC(=O)Nc2c(C)cccc2C)ccc1C (centres undefined),-10.3*,i,-10.9,i,-1.22,i,52.5%*,i,36.0%*
N#CCCN(Cc1ccccc1)C(=S)NC(=O)c1ccccc1,i,i,-1.7,i,-0.03,i,x,x,x
COc1ccc(N2CCN(CCCNC(=O)C(=O)c3c(C)n(C)c4ccccc34)CC2)cc1,i,i,-6.6,i,-0.03,i,x,x,x
CC1CCc2sc(C(=O)NNS(=O)(=O)c3ccc(F)c(F)c3F)cc2C1 (centres undefined),i,i,0.0,i,-0.4,i,x,x,x
O=C(NC(=S)NC1C2CC3CC(C2)CC1C3)C12CC3CC(CC(C3)C1)C2 (centres undefined),i,i,-6.9,i,0.23,i,i,i,i
CC(C)(C)C(=O)/C(C#N)=C/c1cccs1,i,i,-3.2,i,-0.05,i,x,x,x
COC(=O)c1ccccc1Oc1nc(Cl)cc(OC)n1,i,i,-4.9,i,0.98,i,x,x,x
CSc1cccc(NC(=O)C2CCN(C(=O)c3ccccc3C)CC2)c1,i,i,-8.2,i,-1.86,i,i,i,i
CCOc1cc(N2CCOCC2)c(OCC)cc1NC(=O)CN1CCC(Cc2ccccc2)CC1,i,i,-4.0,i,-1.83,i,i,i,i
COc1ccc(-c2c(-c3cc(OC)cc(OC)c3)n(C)c3ccc(-c4ccc(N(C)C)nc4)cc23)cc1,x,x,x,x,x,i,x,x,x
CC1Cc2ccccc2N1C(=O)/C=C/c1cccc(F)c1 (centres undefined),i,i,-19.3,i,1.32,i,i,i,i
O=C(CCN1c2ccccc2Sc2ccccc21)Oc1ccccc1,i,i,-10.4,i,-1.54,i,x,x,x
Cc1ccc(C(=O)CCC(=O)Nc2cc(C)ccn2)cc1,x,x,x,x,x,i,x,x,x
CN(CCOc1cccc(C(F)(F)F)c1)Cc1ccccc1,i,i,-13.0,i,1.3,i,x,x,x
SMILES,KCNK9 block,KCNQ1 block,hERG protect,KCNQ1 act,Kir21 inh,KCNK3 inh,KCNK9 inh conf,Kir21 sel,KCNK9 uninduced
CCOc1ccc(N2C(=O)c3cccnc3C2Nc2ccc(C)c(C)c2)cc1 (centres undefined),i,i,-11.3,i,-0.02,i,i,i,i
CC(C)CCNC(=O)c1onc(CSc2ccc(F)c(F)c2)c1C(=O)NCCC(C)C,i,i,-5.1,i,2.64,i,i,i,i
Cc1ccc(S(=O)(=O)N2c3ccccc3OCC2C(C)(C)C)cc1 (centres undefined),i,i,-8.0,i,0.65,i,x,x,x
Cc1ccc2oc(-c3cccc(NC(=S)NC(=O)/C=C/c4ccco4)c3)nc2c1,i,i,-10.9,i,-0.11,i,i,i,i
Cc1cccc(N2CCN(C(=O)c3ccccc3SCC(=O)N3CCCC3)CC2)c1C,x,x,x,x,x,i,x,x,x
CCCCOc1ccc(CC2CCC(=O)NC2=O)cc1 (centres undefined),i,i,-14.6,i,0.84,i,x,x,x
CCOC(=O)CSc1cc(C(F)(F)F)nc(-c2ccccn2)n1,i,i,-6.9,i,2.28,i,x,x,x
Cc1cc(C)c(C)c(S(=O)(=O)N(C)C2CCN(C)CC2)c1C,i,i,-2.1,i,-0.15,i,x,x,x
CCOC(=O)Cc1csc(SCC(=O)Nc2oc(C)c3c(C)n[nH]c(=O)c23)n1,x,x,x,x,x,i,x,x,x
Cn1c(=O)c2ncn(C)c2n(C)c1=O,x,x,x,x,x,i,x,x,x
